Results from ChEMBL document CHEMBL1159035, “Click synthesis of estradiol-cyclodextrin conjugates as cell compartment selective estrogens” (Bioorg Med Chem, 2010).

Legend:
Estrogen receptor [1] = biological target: T1, Estrogen receptor (Homo sapiens, UniProt P03372); assay: Antiestrogenic activity at ERalpha in human Ishikawa cells assessed as alkaline phosphatase activity after 4 days by microplate scanning spectrophotometry; assay type: cell-based
T1 sequence (P03372 whole entry): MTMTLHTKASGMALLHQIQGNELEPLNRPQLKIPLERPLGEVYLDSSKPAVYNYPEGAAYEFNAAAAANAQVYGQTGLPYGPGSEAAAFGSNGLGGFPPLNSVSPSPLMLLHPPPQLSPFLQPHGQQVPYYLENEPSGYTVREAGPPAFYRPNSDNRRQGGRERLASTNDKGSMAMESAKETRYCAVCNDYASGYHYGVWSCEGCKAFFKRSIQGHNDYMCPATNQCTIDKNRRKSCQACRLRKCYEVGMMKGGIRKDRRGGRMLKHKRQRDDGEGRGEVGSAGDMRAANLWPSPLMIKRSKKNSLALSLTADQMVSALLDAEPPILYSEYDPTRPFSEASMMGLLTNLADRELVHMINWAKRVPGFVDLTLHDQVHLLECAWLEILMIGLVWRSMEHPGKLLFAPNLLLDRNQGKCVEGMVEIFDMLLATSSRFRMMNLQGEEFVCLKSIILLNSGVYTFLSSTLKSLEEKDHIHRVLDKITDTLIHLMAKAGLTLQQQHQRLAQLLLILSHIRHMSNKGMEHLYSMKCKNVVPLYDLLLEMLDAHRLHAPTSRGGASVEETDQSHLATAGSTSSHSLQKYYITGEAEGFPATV

Estrogen receptor [2] = biological target: T1, Estrogen receptor; assay: Estrogenic activity at ERalpha in human Ishikawa cells assessed as stimulation of alkaline phosphatase activity after 4 days by microplate scanning spectrophotometry; assay type: cell-based
Estrogen receptor [3] = biological target: T1, Estrogen receptor; assay: Activation of ERalpha-mediated ERE activity in human T47D/PKC cells coexpressing PKCalpha after 18 hrs by luciferase reporter gene assay; assay type: cell-based
MCF7 [4] = assay: Drug uptake in human MCF7 cells assessed as drug localization to nucleus at 100 nM after 24 hrs by confocal fluorescent microscopy; assay type: ADME, cell-based; conditions: mcf7, 24 h, 0.1 µM
In short: (§1)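 MCF-7 cells were grown 48 h at 37 °C, 5% CO2 in phenol-free medium with 10% stripped FBS, then exposed to rhodamine conjugates (100 nM) for 24 h. Rinsed twice with PBS, nuclei stained with Hoechst (0.2 µg/mL). Laser-scanning confocal imaging with rhodamine Ex/Em 544/576 nm, nuclear marker 345/420 nm, plus DIC and overlay. Several images of different cells and planes.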

MCF7 [5] = assay: Drug uptake in human MCF7 cells assessed as drug localization to cytoplasm at 100 nM after 24 hrs by confocal fluorescent microscopy; assay type: ADME, cell-based; conditions: mcf7, 24 h, 0.1 µM; in short: as §1
Estrogen receptor [6] = biological target: T1, Estrogen receptor; assay: Activation of ERalpha-mediated ERE activity in human T47D/neo cells after 18 hrs by luciferase reporter gene assay; assay type: cell-based

Compound	IC50 (Estrogen receptor [1])	EC50 (Estrogen receptor [2]; read-out: EC50) [nM]	also measured
Cn1cc([C@]2(O)CC[C@H]3[C@@H]4CCc5cc(O)ccc5[C@H]4CC[C@@]32C)nn1	Not Active		
CC#C[C@]1(O)CC[C@H]2[C@@H]3CCc4cc(O)ccc4[C@H]3CC[C@@]21C [ESTROGEN]		0.028	
[N-]=[N+]=NC[C@H]1O[C@@H]2O[C@H]3[C@H](O)[C@@H](O)[C@@H](O[C@H]4[C@H](O)[C@@H](O)[C@@H](O[C@H]5[C@H](O)[C@@H](O)[C@@H](O[C@H]6[C@H](O)[C@@H](O)[C@@H](O[C@H]7[C@H](O)[C@@H](O)[C@@H](O[C@H]8[C@H](O)[C@@H](O)[C@@H](O[C@H]1[C@H](O)[C@H]2O)O[C@@H]8CN=[N+]=[N-])O[C@@H]7CN=[N+]=[N-])O[C@@H]6CN=[N+]=[N-])O[C@@H]5C/N=[NH+]\[NH-])O[C@@H]4CN=[N+]=[N-])O[C@@H]3CN=[N+]=[N-]	Not Active		EC50 (Estrogen receptor [2]; ishikawa): Not Active
C[C@]12CC[C@@H]3c4ccc(O)cc4CC[C@H]3[C@@H]1CC[C@@]2(O)C#Cc1ccc(N)cc1	Not Active	10	

The next lines start with results.

IC50 (Estrogen receptor [1])	EC50 (Estrogen receptor [2]; read-out: EC50) [nM]	Compound	also measured
Not Active	4000	C[C@]12CC[C@@H]3c4ccc(O)cc4CC[C@H]3[C@@H]1CC[C@@]2(O)C#Cc1ccc(CNC[C@H]2O[C@@H]3O[C@H]4[C@H](O)[C@@H](O)[C@@H](O[C@H]5[C@H](O)[C@@H](O)[C@@H](O[C@H]6[C@H](O)[C@@H](O)[C@@H](O[C@H]7[C@H](O)[C@@H](O)[C@@H](O[C@H]8[C@H](O)[C@@H](O)[C@@H](O[C@H]9[C@H](O)[C@@H](O)[C@@H](O[C@H]2[C@H](O)[C@H]3O)O[C@@H]9CO)O[C@@H]8CO)O[C@@H]7CO)O[C@@H]6CO)O[C@@H]5CO)O[C@@H]4CO)cc1	
Not Active		NC[C@H]1O[C@@H]2O[C@H]3[C@H](O)[C@@H](O)[C@@H](O[C@H]4[C@H](O)[C@@H](O)[C@@H](O[C@H]5[C@H](O)[C@@H](O)[C@@H](O[C@H]6[C@H](O)[C@@H](O)[C@@H](O[C@H]7[C@H](O)[C@@H](O)[C@@H](O[C@H]8[C@H](O)[C@@H](O)[C@@H](O[C@H]1[C@H](O)[C@H]2O)O[C@@H]8CN)O[C@@H]7CN)O[C@@H]6CN)O[C@@H]5CN)O[C@@H]4CN)O[C@@H]3CN	EC50 (Estrogen receptor [2]; ishikawa): Not Active
Not Active	4000	C[C@]12CC[C@@H]3c4ccc(O)cc4CC[C@H]3[C@@H]1CC[C@@]2(O)c1cn(C[C@H]2O[C@@H]3O[C@H]4[C@H](O)[C@@H](O)[C@@H](O[C@H]5[C@H](O)[C@@H](O)[C@@H](O[C@H]6[C@H](O)[C@@H](O)[C@@H](O[C@H]7[C@H](O)[C@@H](O)[C@@H](O[C@H]8[C@H](O)[C@@H](O)[C@@H](O[C@H]9[C@H](O)[C@@H](O)[C@@H](O[C@H]2[C@H](O)[C@H]3O)O[C@@H]9CO)O[C@@H]8CO)O[C@@H]7CO)O[C@@H]6CO)O[C@@H]5CO)O[C@@H]4CO)nn1	
Not Active	200	C[C@]12CC[C@@H]3c4ccc(O)cc4CC[C@H]3[C@@H]1CC[C@@]2(O)c1cn(CC[C@H]2O[C@@H]3O[C@H]4[C@H](O)[C@@H](O)[C@@H](O[C@H]5[C@H](O)[C@@H](O)[C@@H](O[C@H]6[C@H](O)[C@@H](O)[C@@H](O[C@H]7[C@H](O)[C@@H](O)[C@@H](O[C@H]8[C@H](O)[C@@H](O)[C@@H](O[C@H]9[C@H](O)[C@@H](O)[C@@H](O[C@H]2[C@H](O)[C@H]3O)O[C@@H]9Cn2cc([C@]3(O)CC[C@H]9[C@@H]%10CCc%11cc(O)ccc%11[C@H]%10CC[C@@]93C)nn2)O[C@@H]8Cn2cc([C@]3(O)CC[C@H]8[C@@H]9CCc%10cc(O)ccc%10[C@H]9CC[C@@]83C)nn2)O[C@@H]7Cn2cc([C@]3(O)CC[C@H]7[C@@H]8CCc9cc(O)ccc9[C@H]8CC[C@@]73C)nn2)O[C@@H]6Cn2cc([C@]3(O)CC[C@H]6[C@@H]7CCc8cc(O)ccc8[C@H]7CC[C@@]63C)nn2)O[C@@H]5Cn2cc([C@]3(O)CC[C@H]5[C@@H]6CCc7cc(O)ccc7[C@H]6CC[C@@]53C)nn2)O[C@@H]4Cn2cc([C@]3(O)CC[C@H]4[C@@H]5CCc6cc(O)ccc6[C@H]5CC[C@@]43C)nn2)nn1	EC50 (Estrogen receptor [3]): 2 nM; Drug uptake (MCF7 [4]): Not Active; Drug uptake (MCF7 [5]): Active; EC50 (Estrogen receptor [6]): > 100 nM
Not Active	27	C[C@]12CC[C@@H]3c4ccc(O)cc4CC[C@H]3[C@@H]1CC[C@@]2(O)C#Cc1ccc(CO)cc1	
Not Active	300	C[C@]12CC[C@@H]3c4ccc(O)cc4CC[C@H]3[C@@H]1CC[C@@]2(O)C#Cc1ccc(CNC[C@H]2O[C@@H]3O[C@H]4[C@H](O)[C@@H](O)[C@@H](O[C@H]5[C@H](O)[C@@H](O)[C@@H](O[C@H]6[C@H](O)[C@@H](O)[C@@H](O[C@H]7[C@H](O)[C@@H](O)[C@@H](O[C@H]8[C@H](O)[C@@H](O)[C@@H](O[C@H]9[C@H](O)[C@@H](O)[C@@H](O[C@H]2[C@H](O)[C@H]3O)O[C@@H]9CNCc2ccc(C#C[C@]3(O)CC[C@H]9[C@@H]%10CCc%11cc(O)ccc%11[C@H]%10CC[C@@]93C)cc2)O[C@@H]8CNCc2ccc(C#C[C@]3(O)CC[C@H]8[C@@H]9CCc%10cc(O)ccc%10[C@H]9CC[C@@]83C)cc2)O[C@@H]7CNCc2ccc(C#C[C@]3(O)CC[C@H]7[C@@H]8CCc9cc(O)ccc9[C@H]8CC[C@@]73C)cc2)O[C@@H]6CNCc2ccc(C#C[C@]3(O)CC[C@H]6[C@@H]7CCc8cc(O)ccc8[C@H]7CC[C@@]63C)cc2)O[C@@H]5CNCc2ccc(C#C[C@]3(O)CC[C@H]5[C@@H]6CCc7cc(O)ccc7[C@H]6CC[C@@]53C)cc2)O[C@@H]4CNCc2ccc(C#C[C@]3(O)CC[C@H]4[C@@H]5CCc6cc(O)ccc6[C@H]5CC[C@@]43C)cc2)cc1	
